Key:
[1] = target: T1, Serine/threonine-protein kinase PLK4 (Homo sapiens, UniProt O00444); assay: Inhibition of human recombinant PLK4 incubated for 1 hrs by LanthaScreen Eu kinase FRET assay
T1 sequence (O00444 whole entry): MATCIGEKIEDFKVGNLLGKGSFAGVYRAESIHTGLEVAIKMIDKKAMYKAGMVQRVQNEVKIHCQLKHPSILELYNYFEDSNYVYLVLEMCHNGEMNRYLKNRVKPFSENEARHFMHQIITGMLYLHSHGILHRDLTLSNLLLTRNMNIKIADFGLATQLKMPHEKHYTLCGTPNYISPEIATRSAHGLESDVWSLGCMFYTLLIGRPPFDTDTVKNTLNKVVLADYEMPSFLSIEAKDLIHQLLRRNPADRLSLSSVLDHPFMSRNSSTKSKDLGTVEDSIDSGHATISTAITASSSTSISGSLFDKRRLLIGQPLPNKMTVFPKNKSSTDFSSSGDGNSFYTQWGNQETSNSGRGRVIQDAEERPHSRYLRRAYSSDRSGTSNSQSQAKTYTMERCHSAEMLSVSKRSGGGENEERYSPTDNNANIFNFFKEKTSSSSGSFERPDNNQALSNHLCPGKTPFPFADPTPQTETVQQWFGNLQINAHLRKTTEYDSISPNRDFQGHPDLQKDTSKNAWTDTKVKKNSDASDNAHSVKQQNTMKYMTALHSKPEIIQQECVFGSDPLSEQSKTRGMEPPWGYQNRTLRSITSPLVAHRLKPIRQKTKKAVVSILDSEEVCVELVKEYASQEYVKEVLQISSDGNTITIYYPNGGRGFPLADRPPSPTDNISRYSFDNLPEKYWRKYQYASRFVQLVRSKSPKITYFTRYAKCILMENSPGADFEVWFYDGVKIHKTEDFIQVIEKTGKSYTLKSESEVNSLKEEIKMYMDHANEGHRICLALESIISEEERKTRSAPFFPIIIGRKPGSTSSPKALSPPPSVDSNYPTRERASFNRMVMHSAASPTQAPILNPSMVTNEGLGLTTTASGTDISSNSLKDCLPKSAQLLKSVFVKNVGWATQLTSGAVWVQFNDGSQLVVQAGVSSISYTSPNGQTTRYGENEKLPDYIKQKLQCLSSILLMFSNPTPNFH

[2] = test system: BT-474; assay: Antiproliferative activity against human BT-474 cells assessed as cell growth inhibition incubated for 5 days by MTT assay; assay type: functional, cell-based; details: BT-474, 120 h
[3] = test system: MCF7; assay: Antiproliferative activity against human MCF7 cells assessed as cell growth inhibition incubated for 5 days by MTT assay; assay type: functional, cell-based; details: MCF7, 120 h
[4] = test system: MDA-MB-231; assay: Antiproliferative activity against human MDA-MB-231 cells assessed as cell growth inhibition incubated for 5 days by MTT assay; assay type: functional, cell-based; details: MDA-MB-231, 120 h
[5] = target: CYP2D6 (Homo sapiens, UniProt P10635); assay: Inhibition of CYP2D6 in human liver microsomes at 10 uM preincubated for 10 mins followed by NADPH cofactor addition and measured after 10 mins by LC-MS/MS analysis; assay type: ADME, Microsome; details: time 20 min
CYP2D6, sequence (P10635 whole entry, canonical isoform): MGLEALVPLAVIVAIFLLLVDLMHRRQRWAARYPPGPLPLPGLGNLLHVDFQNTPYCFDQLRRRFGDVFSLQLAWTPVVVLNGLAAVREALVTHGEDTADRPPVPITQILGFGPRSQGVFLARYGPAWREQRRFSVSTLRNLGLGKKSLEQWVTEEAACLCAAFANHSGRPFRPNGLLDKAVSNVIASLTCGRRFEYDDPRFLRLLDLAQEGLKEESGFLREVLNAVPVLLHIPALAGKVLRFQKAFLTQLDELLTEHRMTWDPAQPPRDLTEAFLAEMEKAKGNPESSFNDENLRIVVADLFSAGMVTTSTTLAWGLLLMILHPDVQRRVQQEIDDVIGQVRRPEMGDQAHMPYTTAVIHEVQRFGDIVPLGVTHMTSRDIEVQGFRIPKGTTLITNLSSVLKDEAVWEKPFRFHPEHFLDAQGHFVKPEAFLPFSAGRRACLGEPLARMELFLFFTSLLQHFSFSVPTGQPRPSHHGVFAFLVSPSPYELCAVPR
In short: (§1)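 Human liver microsome (HLM) incubation with isoform-specific substrate solutions. Test compound was added from a 100× working solution. Mixture was pre-warmed about 10 min at 37 °C, then NADPH cofactor was added and incubated 10 min at 37 °C. The reaction was stopped with cold stop solution, centrifuged at 4000 rpm for 20 min, and the supernatant was diluted and analysed by LC–MS/MS.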

[6] = target: T2, CYP1A2 (Homo sapiens, UniProt P05177); assay: Inhibition of CYP1A2 in human liver microsomes at 10 uM preincubated for 10 mins followed by NADPH cofactor addition and measured after 10 mins by LC-MS/MS analysis; assay type: ADME, Microsome; details: time 20 min; in short: as §1
T2 sequence (P05177 whole entry): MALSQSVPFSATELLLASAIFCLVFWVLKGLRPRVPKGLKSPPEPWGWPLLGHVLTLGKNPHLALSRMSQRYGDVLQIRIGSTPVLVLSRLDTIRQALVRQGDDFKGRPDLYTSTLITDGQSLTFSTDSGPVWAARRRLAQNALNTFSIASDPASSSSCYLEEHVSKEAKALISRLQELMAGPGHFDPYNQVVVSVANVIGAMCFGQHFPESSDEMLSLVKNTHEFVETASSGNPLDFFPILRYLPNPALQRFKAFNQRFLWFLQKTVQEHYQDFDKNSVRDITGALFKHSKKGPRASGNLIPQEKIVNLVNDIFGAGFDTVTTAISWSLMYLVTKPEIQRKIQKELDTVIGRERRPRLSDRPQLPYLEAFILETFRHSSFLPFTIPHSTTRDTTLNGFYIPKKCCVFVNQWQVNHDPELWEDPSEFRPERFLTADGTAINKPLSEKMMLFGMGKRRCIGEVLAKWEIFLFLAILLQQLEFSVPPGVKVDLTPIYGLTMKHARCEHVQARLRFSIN

[7] = Metabolic stability in human plasma assessed as parent compound remaining and measured after 0 mins by LC-MS/MS analysis; assay type: ADME, cell-free; details: read-out: Stability
In short: (§2)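 Pooled frozen plasma was thawed at 37 °C and centrifuged to remove clots. Compound was spiked to a final 2 μM (duplicate) and incubated at 37 °C. At 0, 10, 30, 60 and 120 min, protein was precipitated with acetonitrile stop solution containing tolbutamide and labetalol internal standards. Samples were centrifuged at 4000 rpm and 4 °C, and the supernatant was analysed by LC–MS/MS.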

[8] = Metabolic stability in human liver microsomes assessed as half life in presence of NADPH as co-foctor incubated for 60 mins by LC-MS/MS analysis; assay type: ADME, Microsome
[9] = Metabolic stability in human plasma assessed as parent compound remaining and measured after 60 mins by LC-MS/MS analysis; assay type: ADME, cell-free; details: read-out: Stability; in short: as §2
[10] = Metabolic stability in human liver microsomes assessed as parent compound remaining in absence of NADPH as co-foctor and measured after 60 mins by LC-MS/MS analysis; assay type: ADME, Microsome; details: read-out: Stability
[11] = Metabolic stability in human plasma assessed as half life and measured upto 120 mins by LC-MS/MS analysis; assay type: ADME, cell-free; in short: as §2
[12] = Metabolic stability in human plasma assessed as parent compound remaining and measured after 30 mins by LC-MS/MS analysis; assay type: ADME, cell-free; details: read-out: Stability; in short: as §2
[13] = Metabolic stability in human plasma assessed as parent compound remaining and measured after 120 mins by LC-MS/MS analysis; assay type: ADME, cell-free; details: read-out: Stability; in short: as §2
[14] = target: CYP3A4 (Homo sapiens, UniProt P08684); assay: Inhibition of CYP3A4 in human liver microsomes at 10 uM preincubated for 10 mins followed by NADPH cofactor addition and measured after 10 mins by LC-MS/MS analysis; assay type: ADME, Microsome; details: time 20 min; in short: as §1
CYP3A4, sequence (P08684 whole entry): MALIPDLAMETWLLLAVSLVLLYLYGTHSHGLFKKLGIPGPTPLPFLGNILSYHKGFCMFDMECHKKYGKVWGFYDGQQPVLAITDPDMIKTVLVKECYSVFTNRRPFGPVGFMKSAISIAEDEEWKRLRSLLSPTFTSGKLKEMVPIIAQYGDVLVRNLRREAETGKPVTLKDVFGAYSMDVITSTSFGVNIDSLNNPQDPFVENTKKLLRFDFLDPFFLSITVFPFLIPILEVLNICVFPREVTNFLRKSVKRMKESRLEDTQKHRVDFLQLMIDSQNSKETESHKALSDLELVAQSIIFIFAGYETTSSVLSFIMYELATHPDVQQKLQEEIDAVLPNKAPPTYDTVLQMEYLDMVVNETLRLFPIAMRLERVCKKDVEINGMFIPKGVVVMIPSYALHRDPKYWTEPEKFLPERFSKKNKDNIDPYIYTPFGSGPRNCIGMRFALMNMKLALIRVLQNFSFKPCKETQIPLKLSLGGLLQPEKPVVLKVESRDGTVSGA

[15] = Metabolic stability in human liver microsomes assessed as intrinsic clearance in presence of NADPH as co-foctor incubated for 60 mins by LC-MS/MS analysis; assay type: ADME, Microsome; details: read-out: CLH
[16] = Metabolic stability in human plasma assessed as parent compound remaining and measured after 10 mins by LC-MS/MS analysis; assay type: ADME, cell-free; details: read-out: Stability; in short: as §2
[17] = Metabolic stability in human liver microsomes assessed as parent compound remaining in presence of NADPH as co-foctor and measured after 60 mins by LC-MS/MS analysis; assay type: ADME, Microsome; details: read-out: Stability
[18] = target: CYP2C9 (Homo sapiens, UniProt P11712); assay: Inhibition of CYP2C9 in human liver microsomes at 10 uM preincubated for 10 mins followed by NADPH cofactor addition and measured after 10 mins by LC-MS/MS analysis; assay type: ADME, Microsome; details: time 20 min
CYP2C9, sequence (P11712 whole entry): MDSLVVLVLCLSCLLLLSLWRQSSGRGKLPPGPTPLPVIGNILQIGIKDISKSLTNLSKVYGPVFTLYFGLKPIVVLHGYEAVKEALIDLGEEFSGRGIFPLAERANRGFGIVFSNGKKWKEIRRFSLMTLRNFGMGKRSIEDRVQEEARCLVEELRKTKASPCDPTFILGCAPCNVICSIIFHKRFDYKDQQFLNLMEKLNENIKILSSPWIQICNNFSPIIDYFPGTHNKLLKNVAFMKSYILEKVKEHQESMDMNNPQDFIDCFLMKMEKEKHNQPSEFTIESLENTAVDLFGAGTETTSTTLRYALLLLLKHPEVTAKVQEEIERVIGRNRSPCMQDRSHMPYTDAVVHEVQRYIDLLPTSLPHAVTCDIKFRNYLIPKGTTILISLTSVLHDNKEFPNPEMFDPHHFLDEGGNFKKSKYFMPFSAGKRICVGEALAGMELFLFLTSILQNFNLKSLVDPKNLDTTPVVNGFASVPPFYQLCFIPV

[19] = target: CYP2C19 (Homo sapiens, UniProt P33261); assay: Inhibition of CYP2C19 in human liver microsomes at 10 uM preincubated for 10 mins followed by NADPH cofactor addition and measured after 10 mins by LC-MS/MS analysis; assay type: ADME, Microsome; details: time 20 min; in short: as §1
CYP2C19, sequence (P33261 whole entry): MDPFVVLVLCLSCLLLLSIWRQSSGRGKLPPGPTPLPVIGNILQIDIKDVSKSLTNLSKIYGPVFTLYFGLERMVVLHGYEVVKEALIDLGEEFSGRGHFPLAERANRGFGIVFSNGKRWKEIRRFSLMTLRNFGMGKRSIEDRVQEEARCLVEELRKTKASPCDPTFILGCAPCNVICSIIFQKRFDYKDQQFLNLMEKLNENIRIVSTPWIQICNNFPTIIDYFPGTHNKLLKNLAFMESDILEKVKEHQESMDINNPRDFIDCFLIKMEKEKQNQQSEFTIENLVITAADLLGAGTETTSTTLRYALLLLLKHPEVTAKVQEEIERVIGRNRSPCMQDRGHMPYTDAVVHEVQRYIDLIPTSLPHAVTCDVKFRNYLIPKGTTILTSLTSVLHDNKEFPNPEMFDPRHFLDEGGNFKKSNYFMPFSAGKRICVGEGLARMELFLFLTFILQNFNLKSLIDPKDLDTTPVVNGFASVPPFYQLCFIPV

## Clc1ccc(Sc2ccnc(Nc3ccc(N4CCOCC4)cc3)n2)cc1
[1]
  IC50: 149 nM

## CNC(=O)c1ccccc1Sc1ccnc(Nc2ccc(N3CCOCC3)cc2)n1
[1]
  IC50: 102 nM

## CN(C)c1ccc(Sc2ccnc(Nc3ccc(N4CCOCC4)cc3)n2)cc1
[1]
  IC50: 313 nM

## Nc1ccc(Sc2ccnc(Nc3ccc(N4CCOCC4)cc3)n2)cc1F
[1]
  IC50: 56 nM

## Nc1ccc(Sc2ccnc(Nc3cccc(N4CCOCC4)c3)n2)cc1
[1]
  IC50: 45 nM
[2]
  IC50: 12900 nM
[3]
  IC50: > 20000 nM
[4]
  IC50: 5150 nM

## Nc1ccc(Sc2ccnc(Nc3ccc(C(=O)N4CCOCC4)cc3)n2)cc1
[1]
  IC50: 39 nM
[2]
  IC50: 16200 nM
[3]
  IC50: 3860 nM
[4]
  IC50: 4470 nM

## Nc1ccc(Sc2ccnc(Nc3ccccc3)n2)cc1
[1]
  IC50: 519 nM

## Nc1ccc(Sc2ccnc(Nc3ccc(N4CCSCC4)cc3)n2)cc1
[1]
  IC50: 1100 nM

## Clc1ccccc1Sc1ccnc(Nc2ccc(N3CCOCC3)cc2)n1
[1]
  IC50: 142 nM

## Fc1cccc(Sc2ccnc(Nc3ccc(N4CCOCC4)cc3)n2)c1
[1]
  IC50: 79 nM

## Nc1ccc(Sc2ccnc(Nc3ccc(NC4CCOCC4)cc3)n2)cc1
[1]
  IC50: 7 nM
[5]
  inhibition at 10 min, 10 µM: 8%
[6]
  inhibition at 10 min, 10 µM: 33.1%
[7]
  remaining at 0 h: 100%
[8]
  half-life: > 2.42 h
[9]
  remaining at 1 h: 107%
[10]
  remaining at 1 h: 104%
[11]
  half-life: > 4.82 h
[12]
  remaining at 0.5 h: 114%
[13]
  remaining at 2 h: 104%
[14]
  inhibition at 10 min, 10 µM: 14.4%
[15]
  microsomal CLint: < 9.6 µL/min/mg
[16]
  remaining at 10 min: 105%
[17]
  remaining at 1 h: 100%
[18]
  inhibition at 10 min, 10 µM: 42.9%
[2]
  IC50: 7810 nM
[3]
  IC50: 1440 nM
[4]
  IC50: 2130 nM
[19]
  inhibition at 10 min, 10 µM: 48.7%

## Nc1ccc(Sc2ccnc(Nc3ccc(CN4CCNCC4)cc3)n2)cc1
[1]
  IC50: 379 nM

## Nc1cccc(Sc2ccnc(Nc3ccc(N4CCOCC4)cc3)n2)c1
[1]
  IC50: 153 nM

## c1ccc(CNc2ccnc(Nc3ccc(N4CCOCC4)cc3)n2)cc1
[1]
  IC50: 176 nM

## c1ccc(Sc2ccnc(Nc3ccc(N4CCOCC4)cc3)n2)cc1
[1]
  IC50: 31 nM
[2]
  IC50: > 20000 nM
[3]
  IC50: > 20000 nM
[4]
  IC50: 7570 nM

## Fc1ccccc1Sc1ccnc(Nc2ccc(N3CCOCC3)cc2)n1
[1]
  IC50: 136 nM

## c1cc(Sc2ccc3[nH]ncc3c2)nc(Nc2ccc(N3CCOCC3)cc2)n1
[1]
  IC50: 125 nM

## c1ccc2c(Sc3ccnc(Nc4ccc(N5CCOCC5)cc4)n3)cccc2c1
[1]
  IC50: 177 nM

## c1ccc(Oc2ccnc(Nc3ccc(N4CCOCC4)cc3)n2)cc1
[1]
  IC50: 81 nM

## Brc1cccc(Sc2ccnc(Nc3ccc(N4CCOCC4)cc3)n2)c1
[1]
  IC50: 2380 nM

## COC(=O)c1cc(Nc2nccc(Sc3ccc(N)cc3)n2)ccc1NC1CCOCC1
[1]
  IC50: 6620 nM

## Brc1ccccc1Sc1ccnc(Nc2ccc(N3CCOCC3)cc2)n1
[1]
  IC50: 219 nM

## Nc1ccc(Sc2ccnc(Nc3ccc(NC4CCNC4)cc3)n2)cc1 (stereo unspecified)
[1]
  IC50: 80 nM

## CNc1ccc(Sc2ccnc(Nc3ccc(N4CCOCC4)cc3)n2)cc1
[1]
  IC50: 71 nM

## Fc1ccc(Sc2ccnc(Nc3ccc(N4CCOCC4)cc3)n2)cc1
[1]
  IC50: 198 nM

## Nc1ccc(Sc2ccnc(Nc3ccc(CN4CCOCC4)cc3)n2)cc1
[1]
  IC50: 64 nM

## Nc1ccc(Sc2ccnc(Nc3ccc(NC4CCNCC4)cc3)n2)cc1
[1]
  IC50: 57 nM

## Clc1cccc(Sc2ccnc(Nc3ccc(N4CCOCC4)cc3)n2)c1
[1]
  IC50: 1430 nM

## Nc1ccc(Sc2ccnc(Nc3ccc(N4CCNCC4)cc3)n2)cc1
[1]
  IC50: 139 nM

## c1cc(Sc2ccnc(Nc3ccc(N4CCOCC4)cc3)n2)c2cccnc2c1
[1]
  IC50: 46 nM
[2]
  IC50: > 20000 nM
[3]
  IC50: > 20000 nM
[4]
  IC50: 6480 nM

## Nc1ccc(Sc2ccnc(Nc3ccc(N4CCOCC4)cc3)n2)cc1
[1]
  IC50: 17 nM
[8]
  half-life: 0.972 h
[10]
  remaining at 1 h: 94.4%
[15]
  microsomal CLint: 23.8 µL/min/mg
[17]
  remaining at 1 h: 48.7%
[2]
  IC50: > 20000 nM
[3]
  IC50: 8720 nM
[4]
  IC50: 5110 nM

## Nc1ccc(Sc2ccnc(Nc3ccc(N4CCOCC4)cc3)n2)c(F)c1
[1]
  IC50: 35 nM
[2]
  IC50: 9320 nM
[3]
  IC50: 3450 nM
[4]
  IC50: 8080 nM

## Nc1ccc(Sc2ccnc(Nc3cccc(CN4CCOCC4)c3)n2)cc1
[1]
  IC50: 137 nM

## Brc1ccc(Sc2ccnc(Nc3ccc(N4CCOCC4)cc3)n2)cc1
[1]
  IC50: 189 nM

## Nc1ccccc1Sc1ccnc(Nc2ccc(N3CCOCC3)cc2)n1
[1]
  IC50: 297 nM

## c1ccc(Nc2ccnc(Nc3ccc(N4CCOCC4)cc3)n2)cc1
[1]
  IC50: 65 nM

— ChEMBL document CHEMBL5329176, “Design, synthesis, and biological evaluation of novel pyrimidin-2-amine derivatives as potent PLK4 inhibitors” (RSC Med Chem, 2023)
